Assay results: ChEMBL document CHEMBL2069244 (Bioorg Med Chem Lett, 2012)
Calls of active or inactive are those of the source. The rule behind the calls is not given here.

Tests used:
[1] = test system: Mus musculus; test: Anticonvulsant activity in mouse assessed as protection against maximal electroshock-induced seizures at 30 mg/kg, ip after 0.5 hrs; assay type: functional, organism-based; set-up: dose 30 mg/kg
How it was run: (§1)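 Mice dosed ip in 30% polyethylene glycol. Corneas pretreated with 1% tetracaine, then 60 Hz alternating current (50 mA) applied for 0.2 s via corneal electrodes. Protection means absence of the hindlimb tonic extensor component. Scored as number protected/number tested.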

[2] = test system: Mus musculus; test: Anticonvulsant activity in mouse assessed as protection against subcutaneous pentylenetetrazole-induced seizures at 300 mg/kg, ip after 0.5 hrs; assay type: functional, organism-based; set-up: dose 300 mg/kg
[3] = test system: Mus musculus; test: Anticonvulsant activity in mouse assessed as protection against subcutaneous pentylenetetrazole-induced seizures at 100 mg/kg, ip after 4 hrs; assay type: functional, organism-based; set-up: dose 100 mg/kg
[4] = test system: Mus musculus; test: Anticonvulsant activity in mouse assessed as protection against maximal electroshock-induced seizures at 300 mg/kg, ip after 4 hrs; assay type: functional, organism-based; set-up: dose 300 mg/kg; how it was run: as §1
[5] = test system: Mus musculus; test: Anticonvulsant activity in mouse assessed as protection against maximal electroshock-induced seizures at 100 mg/kg, ip after 4 hrs; assay type: functional, organism-based; set-up: dose 100 mg/kg; how it was run: as §1
[6] = test system: Mus musculus; test: Anticonvulsant activity in mouse assessed as protection against maximal electroshock-induced seizures at 300 mg/kg, ip after 0.5 hrs; assay type: functional, organism-based; set-up: dose 300 mg/kg; how it was run: as §1
[7] = test system: Mus musculus; test: Anticonvulsant activity in mouse assessed as protection against maximal electroshock-induced seizures at 100 mg/kg, ip after 0.5 hrs; assay type: functional, organism-based; set-up: dose 100 mg/kg; how it was run: as §1
[8] = test system: Mus musculus; test: Protective index, ratio of TD50 for neurotoxicity in ip dosed mouse to ED50 for anticonvulsant activity in mouse by 6Hz psychomotor seizure test; assay type: functional
How it was run: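 Mice dosed ip in 30% polyethylene glycol. TD50 comes from rotorod toxicity at 6 rpm (three falls in 1 min). ED50 comes from 6 Hz, 32 mA seizure protection. Both are from probit analysis with 95% confidence intervals, and the index is TD50/ED50.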

[9] = test system: Mus musculus; test: Anticonvulsant activity in ip dosed mouse assessed as protection against 32mA-induced seizure measured after 0.25 to 0.5 hrs by 6Hz psychomotor seizure test
[10] = test system: Mus musculus; test: Anticonvulsant activity in mouse assessed as protection against subcutaneous pentylenetetrazole-induced seizures at 300 mg/kg, ip after 4 hrs; assay type: functional, organism-based; set-up: dose 300 mg/kg
[11] = test system: Mus musculus; test: Anticonvulsant activity in mouse assessed as protection against subcutaneous pentylenetetrazole-induced seizures at 100 mg/kg, ip after 0.5 hrs; assay type: functional, organism-based; set-up: dose 100 mg/kg
[12] = test system: Mus musculus; test: Anticonvulsant activity in mouse assessed as protection against maximal electroshock-induced seizures at 30 mg/kg, ip after 4 hrs; assay type: functional, organism-based; set-up: dose 30 mg/kg; how it was run: as §1
[13] = test system: Mus musculus; test: Anticonvulsant activity in mouse assessed as protection against subcutaneous pentylenetetrazole-induced seizures at 30 mg/kg, ip after 4 hrs; assay type: functional, organism-based; set-up: dose 30 mg/kg
[14] = test system: Mus musculus; test: Anticonvulsant activity in mouse assessed as protection against subcutaneous pentylenetetrazole-induced seizures at 30 mg/kg, ip after 0.5 hrs; assay type: functional, organism-based; set-up: dose 30 mg/kg
[15] = test system: Mus musculus; test: Anticonvulsant activity in mouse assessed as peak time to protect against electrically-induced seizure at 100 mg/kg, ip by 6Hz psychomotor seizure test; assay type: functional; details: route intraperitoneal
How it was run: (§2)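 Mice dosed ip in 30% polyethylene glycol, then given a 6 Hz, 32 mA corneal stimulus. Animals lacking the minimal clonic phase and stereotyped automatistic behaviours count as protected. Data are number protected/number tested at each time after dosing.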

[16] = test system: Mus musculus; test: Anticonvulsant activity in mouse assessed as protection against maximal electroshock-induced seizures at 100 mg/kg, ip after 1 hrs; assay type: functional, organism-based; set-up: dose 100 mg/kg; how it was run: as §1
[17] = test system: Mus musculus; test: Anticonvulsant activity in mouse assessed as protection against maximal electroshock-induced seizures at 100 mg/kg, ip after 6 hrs; assay type: functional, organism-based; set-up: dose 100 mg/kg; how it was run: as §1
[18] = test system: Mus musculus; test: Anticonvulsant activity in mouse assessed as protection against maximal electroshock-induced seizures at 100 mg/kg, ip after 2 hrs; assay type: functional, organism-based; set-up: dose 100 mg/kg; how it was run: as §1
[19] = test system: Mus musculus; test: Anticonvulsant activity in mouse assessed as protection against maximal electroshock-induced seizures at 100 mg/kg, ip after 0.25 hrs; assay type: functional, organism-based; set-up: dose 100 mg/kg; how it was run: as §1
[20] = test system: Mus musculus; test: Neurotoxicity in mouse at 30 mg/kg, ip after 4 hrs by 6Hz psychomotor seizure test; assay type: toxicity, organism-based; set-up: dose 30 mg/kg, route intraperitoneal; details: in vivo
How it was run: (§3)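 Mice dosed ip in 30% polyethylene glycol and placed on a rotorod at 6 rpm. An animal is scored toxic if it falls off three times within 1 min.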

[21] = test system: Mus musculus; test: Neurotoxicity in mouse at 300 mg/kg, ip after 0.5 hrs by 6Hz psychomotor seizure test; assay type: toxicity, organism-based; set-up: dose 300 mg/kg, route intraperitoneal; details: in vivo; how it was run: as §3
[22] = test system: Mus musculus; test: Neurotoxicity in mouse at 100 mg/kg, ip after 0.5 hrs by 6Hz psychomotor seizure test; assay type: toxicity, organism-based; set-up: dose 100 mg/kg, route intraperitoneal; details: in vivo; how it was run: as §3
[23] = test system: Mus musculus; test: Neurotoxicity in mouse at 100 mg/kg, ip after 4 hrs by 6Hz psychomotor seizure test; assay type: toxicity, organism-based; set-up: dose 100 mg/kg, route intraperitoneal; details: in vivo; how it was run: as §3
[24] = test system: Mus musculus; test: Neurotoxicity in mouse at 100 mg/kg, ip after 6 hrs by 6Hz psychomotor seizure test; assay type: toxicity, organism-based; set-up: dose 100 mg/kg, route intraperitoneal; details: in vivo; how it was run: as §3
[25] = test system: Mus musculus; test: Neurotoxicity in mouse at 30 mg/kg, ip after 0.5 hrs by 6Hz psychomotor seizure test; assay type: toxicity, organism-based; set-up: dose 30 mg/kg, route intraperitoneal; details: in vivo; how it was run: as §3
[26] = test system: Mus musculus; test: Anticonvulsant activity in mouse assessed as protection against 32mA-induced seizure at 100 mg/kg, ip after 0.5 hrs by 6Hz psychomotor seizure test; assay type: functional, organism-based; set-up: dose 100 mg/kg; how it was run: as §2
[27] = test system: Mus musculus; test: Anticonvulsant activity in mouse assessed as protection against 32mA-induced seizure at 100 mg/kg, ip after 4 hrs by 6Hz psychomotor seizure test; assay type: functional, organism-based; set-up: dose 100 mg/kg; how it was run: as §2
[28] = test system: Mus musculus; test: Neurotoxicity in mouse at 300 mg/kg, ip after 4 hrs by 6Hz psychomotor seizure test; assay type: toxicity, organism-based; set-up: dose 300 mg/kg, route intraperitoneal; details: in vivo; how it was run: as §3
[29] = test system: Mus musculus; test: Neurotoxicity in mouse at 100 mg/kg, ip after 1 hrs by 6Hz psychomotor seizure test; assay type: toxicity, organism-based; set-up: dose 100 mg/kg, route intraperitoneal; details: in vivo; how it was run: as §3
[30] = test system: Mus musculus; test: Anticonvulsant activity in mouse assessed as protection against 32mA-induced seizure at 100 mg/kg, ip after 2 hrs by 6Hz psychomotor seizure test; assay type: functional, organism-based; set-up: dose 100 mg/kg; how it was run: as §2
[31] = test system: Mus musculus; test: Anticonvulsant activity in mouse assessed as protection against 32mA-induced seizure at 100 mg/kg, ip after 1 hr by 6Hz psychomotor seizure test; assay type: functional, organism-based; set-up: dose 100 mg/kg; how it was run: as §2
[32] = test system: Mus musculus; test: Neurotoxicity in mouse at 100 mg/kg, ip after 2 hrs by 6Hz psychomotor seizure test; assay type: toxicity, organism-based; set-up: dose 100 mg/kg, route intraperitoneal; details: in vivo; how it was run: as §3
[33] = test system: Mus musculus; test: Anticonvulsant activity in mouse assessed as protection against 32mA-induced seizure at 100 mg/kg, ip after 0.25 hrs by 6Hz psychomotor seizure test; assay type: functional, organism-based; set-up: dose 100 mg/kg; how it was run: as §2
[34] = test system: Mus musculus; test: Neurotoxicity in mouse at 100 mg/kg, ip after 0.25 hrs by 6Hz psychomotor seizure test; assay type: toxicity, organism-based; set-up: dose 100 mg/kg, route intraperitoneal; details: in vivo; how it was run: as §3

SMILES | Activity [1] | Activity [2] | Activity [3] | Activity [4] | Activity [5] | Activity [6] | Activity [7] | Ratio TD50/ED50 [8] | ED50 [9] [mg/kg] | Activity [10] | Activity [11] | Activity [12] | Activity [13] | Activity [14] | Time [15] [h] | Activity [16] | Activity [19] | Activity [22] | Activity [23] | further results
CCC(C)c1cc(C(O)C(F)(F)F)ccc1O (configuration not stated) | inactive | Active | inactive | inactive | inactive | Active | inactive | 1.6 | 53.9 | inactive | inactive | inactive | inactive | inactive | 0.5 |  |  |  |  | 
CC(C)c1cc(C(O)C(F)(F)F)ccc1O (configuration not stated) | inactive | Active | inactive | Active | inactive | Active | inactive | 1.9 | 84.1 | Active | inactive | inactive | inactive | inactive | 0.25 | inactive | inactive |  |  | Activity [17]: inactive; Activity [18]: inactive
CCC(C)c1cc(C(O)C(F)(F)F)cc(C(C)CC)c1O (configuration not stated) |  |  |  |  |  |  |  |  | 73 |  |  |  |  |  |  |  |  |  |  | 
CCC(C)c1cc(C(O)C(F)(F)F)cc(Br)c1O (configuration not stated) | inactive | inactive | inactive | inactive | inactive | Active | inactive | 1.7 |  | inactive | inactive | inactive | inactive | inactive | 0.5 | inactive | inactive |  |  | 
Cc1cc(C(O)C(F)(F)F)ccc1O (configuration not stated) | inactive | inactive | inactive | Active | inactive | Active | inactive |  |  | inactive | inactive |  | inactive | inactive |  | inactive | inactive | Non-toxic | Non-toxic | Activity [20]: Non-toxic; Activity [21]: Non-toxic; Activity [24]: Non-toxic; Activity [25]: Non-toxic; Activity [26]: inactive; Activity [27]: inactive; Activity [17]: inactive; Activity [28]: Non-toxic; Activity [29]: Non-toxic; Activity [18]: inactive; Activity [30]: inactive; Activity [31]: Active; Activity [32]: Non-toxic; Activity [33]: inactive; Activity [34]: Non-toxic
CC(C)c1cc(C(O)C(F)(F)F)cc(Br)c1O (configuration not stated) | inactive | inactive | inactive | inactive | inactive | inactive | inactive | 3.6 | 112 | inactive | inactive | inactive | inactive | inactive | 0.5 |  |  |  |  | 
CC(C)c1cccc(C(C)C)c1O [PROPOFOL] |  |  |  |  |  |  |  |  | 38.6 |  |  |  |  |  |  |  |  |  |  | 
CCCc1cc(C(O)C(F)(F)F)cc(Br)c1O (configuration not stated) | inactive | inactive | inactive | inactive | inactive | inactive | inactive |  |  | inactive | inactive | inactive | inactive | inactive |  |  |  | Non-toxic | Non-toxic | Activity [29]: Non-toxic; Activity [32]: Non-toxic; Activity [34]: Non-toxic
CCc1cc(C(O)C(F)(F)F)ccc1O (configuration not stated) | inactive | inactive | inactive | inactive | inactive | inactive | inactive |  |  | inactive | inactive | inactive | inactive | inactive |  |  |  | Non-toxic | Non-toxic | Activity [20]: Non-toxic; Activity [21]: Non-toxic; Activity [25]: Non-toxic; Activity [26]: inactive; Activity [27]: inactive; Activity [28]: Non-toxic; Activity [30]: inactive; Activity [31]: inactive; Activity [33]: inactive
